# According to ChEMBL document CHEMBL1938309, “Stereochemical diversity of AI-2 analogs modulates quorum sensing in Vibrio harveyi and Escherichia coli” (Bioorg Med Chem, 2012):
# Calls of active or inactive are those of the source. The rule behind the calls is not given here.
# What was measured:
# [1] = target: T1, Autoinducer 2-binding periplasmic protein LuxP (Vibrio harveyi, UniProt P54300); test: Agonist activity at Vibrio harveyi LuxP receptor; format: functional
# Escherichia coli [2] = test: Agonist activity at LsrB receptor in LsrF-, LsrG-, luxS-deficient Escherichia coli KX1446 assessed as induction of lsr gene expression at 150 uM after 4.5 to 5 hrs by LacZ reporter gene assay; format: functional
# Outline: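 E. coli KX1446 carrying lsr-lacZ fusion grown in LB; analog diluted from 2 mM stock in 0.01 M H2SO4, final 150 μM, no DPD added. Acid-water and AI-2 controls per series; triplicate independent cultures.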
# [3] = target: T1, Autoinducer 2-binding periplasmic protein LuxP; test: (§1) Binding affinity to Vibrio harveyi CFP/YFP-tagged LuxP receptor assessed as decrease in FRET ratio
# Outline: (§2)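 Purified CFP-LuxP-YFP chimera, 12.5 µg ml⁻¹, in 25 mM sodium phosphate pH 8, 35 mM NaCl, 1 mM borate; serially diluted compounds (in 0.01 M H2SO4 water), 2.5 µl into 280 µl reaction. FRET ratio 527/485 nm; lower ratio indicates binding. EC50 from dose series; standard deviations shown.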
# [4] = target: Autoinducer 2-binding periplasmic protein LuxP (Vibrio harveyi) (UniProt P54300); test: as §1; outline: as §2
# Chain of Autoinducer 2-binding periplasmic protein LuxP (Vibrio harveyi) (P54300 whole entry): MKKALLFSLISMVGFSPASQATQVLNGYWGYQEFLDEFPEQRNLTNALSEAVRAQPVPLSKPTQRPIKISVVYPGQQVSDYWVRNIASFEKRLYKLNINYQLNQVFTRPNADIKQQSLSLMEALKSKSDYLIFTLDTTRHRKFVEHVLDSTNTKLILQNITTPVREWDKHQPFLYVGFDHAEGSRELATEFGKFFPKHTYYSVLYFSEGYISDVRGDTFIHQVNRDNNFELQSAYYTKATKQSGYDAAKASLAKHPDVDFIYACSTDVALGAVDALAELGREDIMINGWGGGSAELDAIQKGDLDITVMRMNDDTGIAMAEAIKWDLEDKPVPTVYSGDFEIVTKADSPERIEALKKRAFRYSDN
# Vibrio harveyi = test: Growth inhibition of Vibrio harveyi MM32 at 0.1 mM after 5 hrs; format: organism-based; details: in vivo, 100 µM
# [5] = target: T1, Autoinducer 2-binding periplasmic protein LuxP; test: Agonist activity at Vibrio harveyi MM32 LuxP receptor assessed as induction of bioluminescence after 5 hrs 30 mins; format: functional
# Outline: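 MM32 reporter grown in AB medium; compounds serially diluted in 0.01 M H2SO4 water, without added DPD. Light counted as cpm after 5 h 30 min at 30 °C. EC50 from four-parameter sigmoidal fit by non-linear least squares; error bars are standard deviations.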
# [6] = Inhibition of […]-deficient Salmonella Typhimurium Met844 Quorum sensing system by lacZ reporter gene assay; design: species or system Salmonella enterica subsp. enterica serovar Typhimurium
# Escherichia coli [7] = test: Agonist activity at LsrB receptor in LsrF-, LsrG-, luxS-deficient Escherichia coli KX1446 assessed as increase in receptor agonist DPD-induced lsr gene expression at 150 uM after 4.5 to 5 hrs by LacZ reporter gene assay; format: functional
# Outline: (§3)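 E. coli lsr-lacZ reporter KX1446 in LB with overnight culture aliquot; analogs at final 15 or 150 μM added from 2 mM stocks in 0.01 M H2SO4, with 20 µM DPD present. Acid-water and AI-2 controls.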
# [8] = target: T1, Autoinducer 2-binding periplasmic protein LuxP; test: Antagonist activity at Vibrio harveyi MM32 LuxP receptor assessed as decrease in receptor agonist DPD-induced bioluminescence after 5 hrs 30 mins; format: functional
# Outline: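 V. harveyi MM32 in AB medium with 0.1 μM DPD plus serial dilutions of test compound (in 0.01 M H2SO4 water). Luminescence read as cpm after 5 h 30 min at 30 °C; IC50 by four-parameter sigmoidal non-linear least-squares fitting.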
# Escherichia coli [9] = test: Agonist activity at LsrB receptor in LsrF-, LsrG-, luxS-deficient Escherichia coli KX1446 assessed as increase in receptor agonist DPD-induced lsr gene expression at 15 uM after 4.5 to 5 hrs by LacZ reporter gene assay; format: functional; outline: as §3
# T1 sequence (P54300 whole entry): as above
EC50 [1] [µM],EC50 [3] [µM],Activity [4],EC50 [5] [µM],IC50 [6] [µM],IC50 [8] [µM],SMILES,Activity (Escherichia coli [2]),growth inhibition (GI) (Vibrio harveyi),Activity (Escherichia coli [7]),Activity (Escherichia coli [9])
–,0.14,Dose-dependent effect,0.65,–,–,"CC(=O)C(=O)[C@@H](O)[C@@H](C)O (single isomer, unassigned)",inactive,Toxic,–,–
–,10,Dose-dependent effect,26.5,–,–,CC(=O)C(=O)[C@H](O)[C@H](C)O,inactive,Toxic,–,–
–,1.87,Dose-dependent effect,6.21,–,57.5,CC(=O)C(=O)[C@@H](O)[C@H](C)O,inactive,Toxic,Active,Active
–,11.6,Dose-dependent effect,19.5,–,160,CC(=O)C(=O)[C@H](O)[C@@H](C)O,inactive,Toxic,inactive,inactive
30,–,–,–,–,–,CC(=O)C(=O)[C@H](O)CO,–,–,–,–

# More lines, now with the values behind:
SMILES,EC50 [1] [µM],EC50 [3] [µM],Activity [4],EC50 [5] [µM],IC50 [6] [µM],IC50 [8] [µM],Activity (Escherichia coli [2]),growth inhibition (GI) (Vibrio harveyi),Activity (Escherichia coli [7]),Activity (Escherichia coli [9])
O=C(C(=O)C(F)(F)F)[C@@H](O)CO,30,–,–,–,–,–,–,–,–,–
CCCCCC(=O)C(=O)[C@@H](O)CO,–,–,–,–,5,–,–,–,–,–
CC(=O)C(=O)[C@@H](O)CO,–,0.032,–,0.076,–,–,–,Toxic,–,–
